Series [1] relates to A549. In words: Antiproliferative activity against human A549 cells assessed as reduction in cell viability after 72 hrs by MTT assay. Format: functional, cell-based. As to conditions: A549, 72 h. In general terms: Tetrazolium dyes change colour on reduction, which living cells bring about.
For series [2], the system named is A549. Kind of series: Cytotoxicity against human A549 cells assessed as change in cell morphology incubated for 48 hrs. In kind it is functional, cell-based.
Series [3] addresses T1, Tubulin (Sus scrofa) (UniProt P02554+P02550). Kind of series: Induction of porcine brain tubulin polymerization at 10 uM.
Series [4] addresses T1, Tubulin (Sus scrofa). In words: Inhibition of porcine brain tubulin polymerization at 10 uM.
Series [5] deals with A549. Kind of series: Induction of cell cycle arrest in human A549 cells assessed as accumulation at G0/G1 phase at 2.5 uM incubated for 24 hrs by Muse cell analyzer based flow cytometry (reference value: 63.9%). Format: functional. (Flow cytometry measures light scatter and fluorescence of single cells or particles in a stream.)
The subject of series [6] is A549. Kind of series: Induction of cell cycle arrest in human A549 cells assessed as accumulation at S phase at 2.5 uM incubated for 24 hrs by Muse cell analyzer based flow cytometry (reference value: 8%). In kind it is functional.
For series [7], the system named is A549. Kind of series: Induction of cell cycle arrest in human A549 cells assessed as accumulation at G2/M phase at 2.5 uM incubated for 24 hrs by Muse cell analyzer based flow cytometry (reference value: 22.3 to 24%). In kind it is functional.
Series [8] deals with A549. Kind of series: Induction of cell cycle arrest in human A549 cells assessed as accumulation at G0/G1 phase at 5 uM incubated for 24 hrs by Muse cell analyzer based flow cytometry (reference value: 63.9%). In kind it is functional.
The test system of series [9] is A549. In words: Induction of cell cycle arrest in human A549 cells assessed as accumulation at S phase at 5 uM incubated for 24 hrs by Muse cell analyzer based flow cytometry (reference value: 8%). Format: functional.
Series [10] concerns A549. Kind of series: Induction of cell cycle arrest in human A549 cells assessed as accumulation at G2/M phase at 5 uM incubated for 24 hrs by Muse cell analyzer based flow cytometry (reference value: 22.3 to 24%). Format: functional.
Series [11] deals with A549. Kind of series: Induction of cell cycle arrest in human A549 cells assessed as increase in accumulation at G2/M phase incubated for 24 hrs by Muse cell analyzer based flow cytometry. In kind it is functional.
A short description of series [12]: Drug uptake in nucleus of human A549 cells at 250 uM incubated for 3 hrs by Hoechst 33342 staining based confocal laser microscopic method. Format: ADME, subcellular. As to conditions: a549, 3 h. Summed up:
(§1)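 Live A549 cells were incubated for 3 h with the FITC-linked conjugate at 250 μM, then stained with Hoechst 33342 nuclear dye at 0.1 for 5 min. Live-cell confocal laser microscopy located the green signal in the cytoplasm or nucleus.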

A short description of series [13]: Drug uptake in cytoplasm of human A549 cells at 250 uM incubated for 3 hrs by Hoechst 33342 staining based confocal laser microscopic method. In kind it is ADME, subcellular. Particulars: a549, 3 h. The procedure, abridged:
as §1

The subject of series [14] is A549. In words: Induction of cell cycle arrest in human A549 cells assessed as accumulation at G2/M phase at 200 uM incubated for 24 hrs by Muse cell analyzer based flow cytometry (reference value: 16.2%). Format: functional.

Active and inactive are the calls of the source. The rule behind the calls is not given here.

T1 sequence (P02550 whole entry, looked up): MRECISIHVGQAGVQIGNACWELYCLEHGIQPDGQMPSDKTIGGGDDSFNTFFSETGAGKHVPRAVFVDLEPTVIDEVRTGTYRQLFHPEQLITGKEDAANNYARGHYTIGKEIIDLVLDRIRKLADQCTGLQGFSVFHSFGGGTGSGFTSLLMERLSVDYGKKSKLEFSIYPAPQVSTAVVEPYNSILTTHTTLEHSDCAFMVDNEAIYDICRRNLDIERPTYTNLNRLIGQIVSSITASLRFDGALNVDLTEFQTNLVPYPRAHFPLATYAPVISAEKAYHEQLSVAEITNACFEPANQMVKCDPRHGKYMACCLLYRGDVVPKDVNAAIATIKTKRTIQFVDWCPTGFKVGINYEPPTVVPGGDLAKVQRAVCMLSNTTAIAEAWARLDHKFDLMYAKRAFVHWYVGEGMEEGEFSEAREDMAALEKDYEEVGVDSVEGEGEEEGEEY
T1 sequence (P02554 whole entry, looked up): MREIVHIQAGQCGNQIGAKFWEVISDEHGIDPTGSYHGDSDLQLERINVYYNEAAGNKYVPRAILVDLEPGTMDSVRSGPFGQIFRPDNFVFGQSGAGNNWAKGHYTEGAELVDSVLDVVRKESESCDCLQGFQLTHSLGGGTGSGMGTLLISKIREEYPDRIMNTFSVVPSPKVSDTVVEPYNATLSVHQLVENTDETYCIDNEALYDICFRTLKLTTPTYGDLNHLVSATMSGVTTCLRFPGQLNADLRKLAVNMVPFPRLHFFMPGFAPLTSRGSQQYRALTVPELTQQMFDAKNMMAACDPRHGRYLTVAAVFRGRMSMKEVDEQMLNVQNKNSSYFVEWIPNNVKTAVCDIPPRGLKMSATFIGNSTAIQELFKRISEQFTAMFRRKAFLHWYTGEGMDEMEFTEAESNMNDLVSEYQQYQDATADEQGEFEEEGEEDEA

Usually IC50 stands for the point on the concentration scale where inhibition reaches its midpoint. For the molecule `O=C(OCCOCCOCCO)c1ccc(-c2c(-c3ccccc3)[nH]c3ccccc23)cc1`, the half-maximal inhibitory concentration (IC50) with A549 [1] came to 10.2 µM. In addition, the result with A549 [2] was Active.

As to `COC(=O)c1ccc(-c2c(-c3ccccc3)n(CCOCCOCCO)c3ccccc23)cc1`, the IC50 in the series with A549 [1] was found to be 30.8 µM.

As to `CC(=O)O[C@H]1C(=O)[C@@]2(C)[C@H]([C@H](OC(=O)c3ccccc3)[C@]3(O)C[C@H](OC(=O)[C@H](O)[C@@H](NC(=O)c4ccccc4)c4ccccc4)C(C)=C1C3(C)C)[C@]1(OC(C)=O)CO[C@@H]1C[C@@H]2O`, the result on Tubulin (Sus scrofa) [3] was Active.

Consider `COC(=O)c1ccc(-c2c(-c3ccccc3)[nH]c3ccccc23)cc1`, for which, at Tubulin (Sus scrofa) [4], the inhibition entry was “Active”. Moreover, the Activity in the series on A549 [5] is recorded as 40.9%; with A549 [6], 9.5%; in the series on A549 [7] it was 41.4 - 42.8%; in the series with A549 [8] it was 10.2%; with A549 [9], 7.5%; with A549 [10], 70 - 71%. In the series on A549 [11], the Activity result is “Dose-dependent effect”.

In the case of `O=C(OCCOCCOCCO)c1ccc(-c2[nH]c3ccccc3c2-c2ccccc2)cc1`, the IC50 in the series with A549 [1] turned out to be 29.5 µM.

For `O=C(OCCOCCOCCOCCOCCOCCNC(=S)Nc1ccc(-c2c3ccc(=O)cc-3oc3cc(O)ccc23)c(C(=O)O)c1)c1ccc(-c2c(-c3ccccc3)[nH]c3ccccc23)cc1`, the Drug uptake result in series [12] is “Not Active”; in series [13], “Active”. Besides, the IC50 with A549 [1] is 238 µM. In addition, the Activity in the series on A549 [14] is 53.3%.

Turning to `COC(=O)c1ccc(-c2c(-c3ccccc3)c3ccccc3n2CCOCCOCCO)cc1`, the IC50 in the series with A549 [1] was 41.3 µM.

Values taken from ChEMBL document CHEMBL4342424, “A synthetic 2,3-diarylindole induces microtubule destabilization and G2/M cell cycle arrest in lung cancer cells” (Bioorg Med Chem Lett, 2020).
